A selection: hits, their analogues and other compounds. The true share with any hit is near 3%.
SENP1 FRET inh = human SENP1 catalytic domain inhibitors, primary screen, biochemical, FRET, uHTS. Sentrin-specific protease 1 (Homo sapiens), Q9P0U3. recombinant SENP1 catalytic domain, CyPet-SUMO1-YPet FRET cleavage. AID 624204, 2012. 360,000 tested, 0.21% active. inhibition, % at 10 µM;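 active = inhibition at least 30% at 10 µM, raw YFP signal under a set limit, fluorescence ratio 0.5 to 1.5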
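Material – human SENP1 catalytic domain · Input – SENP1 enzyme, 20 pM final · Compound dosing – single concentration of 10 µM compound, 0.5% DMSO final · Timing – enzyme reaction for 50 min at room temperature, dark · Measured by – FRET fluorescence in CFP and YFP emission channels · Control set – no-enzyme wells low, DMSO-plus-enzyme wells high control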
Granule exo inh = LAMP-1 surface exposure blockers, TALL-104 cells – cell-based, flow cytometry, MLPCN library, primary screen; TALL-104 LAMP-1 surface exposure; cells stimulated with thapsigargin and PMA; inhibition, % at 10 µM; 360,000 tested, 0.66% active;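 active = inhibition above about 55%, limit read from the data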
H9c2 protect = cardioprotection against H2O2-induced cell death, primary screen, uHTS, H9c2 cells, ATPLite luminescence | H9c2 cardiomyocytes, H2O2 injury protection, 2 h | protection from H2O2 cell death, % at 20 µM | 360,000 tested, 0.63% active;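 active = compounds giving at least 50% protection of heart cells from peroxide-induced death in the single-dose screen, raw or plate-pattern-corrected value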
HNF4A DNA FP = change in binding of human HNF4A to DNA, primary screen, biochemical, fluorescence polarization, FITC-DNA; 1 h; activity change, % at 10 µM; 360,000 tested, 0.3% active; in the data active = activity change above about 30%, passing the limit was not always enough
Myeloid diff 2 = induction of myeloid progenitor differentiation, primary screen, cell-based, flow cytometry, MLPCN library; 360,000 tested, 1% active; calls only at 10 µM; AID 624256, 2012; ER-HoxA9 myeloid progenitors, lysozyme-GFP differentiation;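 active = normalized GFP-positive differentiation at or above the plate's own cutoff, the solvent-only control mean plus 3 SD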;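 note: cells exposed to compound for four days before flow analysis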
Pemphigus Ab inh = inhibitors of pemphigus antibody binding to DSG3, primary screen, biochemical, bead-based, flow cytometry, scFv-GFP; DSG3-coupled beads, scFv-anti-DSG3-GFP binding; active compounds read low; 310,000 tested, 0.48% active; AID 588358, 2011; binding (percent of control), % at 10 µM;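 active = binding more than 3 SD below its plate's average and above zero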;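 note: hits lower antibody fragment binding to DSG3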
Target sequence (P32926 whole entry, looked up, the tested form may be a part): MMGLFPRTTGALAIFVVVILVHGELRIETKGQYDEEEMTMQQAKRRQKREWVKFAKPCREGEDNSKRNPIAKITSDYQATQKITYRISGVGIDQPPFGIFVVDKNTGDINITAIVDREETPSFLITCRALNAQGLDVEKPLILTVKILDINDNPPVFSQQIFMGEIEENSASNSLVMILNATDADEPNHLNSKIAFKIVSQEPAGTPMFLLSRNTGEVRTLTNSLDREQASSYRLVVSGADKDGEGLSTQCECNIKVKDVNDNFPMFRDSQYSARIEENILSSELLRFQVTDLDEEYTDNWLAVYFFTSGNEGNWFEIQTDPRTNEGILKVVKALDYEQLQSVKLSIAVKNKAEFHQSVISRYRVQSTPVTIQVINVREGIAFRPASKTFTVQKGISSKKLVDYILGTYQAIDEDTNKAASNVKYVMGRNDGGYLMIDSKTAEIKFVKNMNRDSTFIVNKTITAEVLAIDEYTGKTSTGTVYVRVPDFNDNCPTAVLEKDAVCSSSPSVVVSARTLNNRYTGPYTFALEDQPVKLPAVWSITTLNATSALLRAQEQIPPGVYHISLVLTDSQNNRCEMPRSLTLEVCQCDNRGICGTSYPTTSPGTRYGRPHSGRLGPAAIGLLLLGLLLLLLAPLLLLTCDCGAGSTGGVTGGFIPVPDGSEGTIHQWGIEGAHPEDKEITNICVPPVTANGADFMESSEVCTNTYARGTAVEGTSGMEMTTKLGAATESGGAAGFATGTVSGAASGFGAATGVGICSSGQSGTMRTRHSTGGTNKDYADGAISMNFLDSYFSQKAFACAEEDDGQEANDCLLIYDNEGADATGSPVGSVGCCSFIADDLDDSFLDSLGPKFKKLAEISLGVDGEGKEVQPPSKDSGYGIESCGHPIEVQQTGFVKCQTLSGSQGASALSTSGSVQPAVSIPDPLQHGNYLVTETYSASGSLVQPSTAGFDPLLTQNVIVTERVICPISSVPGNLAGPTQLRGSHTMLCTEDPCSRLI
Numbers stand for hits.

O=C1/C(=C\c2ccc(O)cc2)SC(=S)N1/N=C/c1ccc(O)cc1 was read as SENP1 FRET inh 77, Granule exo inh inactive, H9c2 protect inactive, HNF4A DNA FP 106, Myeloid diff 2 inactive and Pemphigus Ab inh inactive.
For CCOC(=O)c1c(NS(C)(=O)=O)sc2c1CCC(C)C2 (centres undefined) the results were SENP1 FRET inh inactive, Granule exo inh inactive, H9c2 protect inactive, HNF4A DNA FP inactive and Myeloid diff 2 inactive.
COc1cccc(/C=N/NC(=O)c2oc3nc(-c4ccccc4)cc(-c4ccco4)c3c2N)c1 was read as SENP1 FRET inh inactive, Granule exo inh inactive, H9c2 protect 56, HNF4A DNA FP 39, Myeloid diff 2 inactive and Pemphigus Ab inh inactive.
For CC(=O)N1CCC(N(CCN2CCOCC2)C(=S)Nc2ccc(C)c(C)c2)CC1 the results were SENP1 FRET inh inactive, Granule exo inh inactive, H9c2 protect inactive, HNF4A DNA FP inactive, Myeloid diff 2 inactive and Pemphigus Ab inh inactive.
Screening CCCCn1c(N)c(N(CCC(C)C)C(=O)Cc2ccc(S(=O)(=O)N3CCOCC3)s2)c(=O)[nH]c1=O returned SENP1 FRET inh inactive, Granule exo inh inactive, H9c2 protect inactive, HNF4A DNA FP inactive, Myeloid diff 2 inactive and Pemphigus Ab inh inactive.
`COc1cc(C(=O)COC(=O)c2cnc(C)cn2)ccc1OC(F)F` gave SENP1 FRET inh inactive, Granule exo inh inactive, H9c2 protect inactive, HNF4A DNA FP inactive, Myeloid diff 2 inactive and Pemphigus Ab inh inactive.
For CCn1c(C(=O)O)c(CC(=O)Nc2ccccc2OC)c2ccccc21 the results were SENP1 FRET inh inactive, Granule exo inh inactive, H9c2 protect inactive, HNF4A DNA FP inactive, Myeloid diff 2 inactive and Pemphigus Ab inh inactive.
`Cc1c(C)c2c(OCC(=O)Nc3cccnc3)cc3c(c2oc1=O)CCC(C)(C)O3` gave SENP1 FRET inh inactive, Granule exo inh inactive, H9c2 protect inactive, HNF4A DNA FP 55, Myeloid diff 2 inactive and Pemphigus Ab inh inactive.
`CC1Sc2ccc(S(=O)(=O)N3CCC(C(=O)Nc4ccc(Cl)cc4)CC3)cc2NC1=O` (centres undefined) gave SENP1 FRET inh inactive, Granule exo inh inactive, H9c2 protect inactive, HNF4A DNA FP 41, Myeloid diff 2 inactive and Pemphigus Ab inh inactive.
COC(=O)c1sccc1NC(=O)c1c(F)c(F)c(F)c(F)c1F was read as SENP1 FRET inh inactive, Granule exo inh inactive, H9c2 protect inactive, HNF4A DNA FP inactive, Myeloid diff 2 inactive and Pemphigus Ab inh inactive.
`COc1cc(/C=C2/C(=N)N3OC(C)=CC3=NC2=O)ccc1OC(=O)c1ccco1` gave SENP1 FRET inh inactive, Granule exo inh inactive, H9c2 protect inactive, HNF4A DNA FP inactive, Myeloid diff 2 inactive and Pemphigus Ab inh 61.
`Cn1c(C(=O)NCC2CCCO2)cc2c(=O)n(C)c3ccccc3c21` (centres undefined) gave SENP1 FRET inh inactive, Granule exo inh inactive, H9c2 protect inactive, HNF4A DNA FP inactive, Myeloid diff 2 inactive and Pemphigus Ab inh inactive.
O=C(C[n+]1cccc2ccccc21)c1ccc([N+](=O)[O-])cc1 was read as SENP1 FRET inh inactive, Granule exo inh inactive, H9c2 protect inactive, HNF4A DNA FP inactive, Myeloid diff 2 active and Pemphigus Ab inh inactive.
CCCn1c(CNS(=O)(=O)c2ccc(C)cc2)nc2ccccc21 was read as SENP1 FRET inh inactive, Granule exo inh inactive, H9c2 protect inactive, HNF4A DNA FP inactive, Myeloid diff 2 inactive and Pemphigus Ab inh 66.
Screening CS(=O)(=O)Nc1ccc(C2=NN(S(C)(=O)=O)C(c3ccc4nccnc4c3)C2)cc1 (centres undefined) returned SENP1 FRET inh inactive, Granule exo inh inactive, H9c2 protect inactive, HNF4A DNA FP inactive, Myeloid diff 2 inactive and Pemphigus Ab inh inactive.
Screening COc1ccc(N=C2NC(=O)/C(=C/c3ccc(O)c(OC)c3)S2)cc1 returned SENP1 FRET inh inactive, Granule exo inh inactive, H9c2 protect inactive, HNF4A DNA FP inactive and Myeloid diff 2 inactive.
`COc1cccc2cc(-c3cc(=O)oc4ccc(OCC(C)=O)cc34)oc12` gave SENP1 FRET inh inactive, Granule exo inh inactive, H9c2 protect 62.8, HNF4A DNA FP inactive, Myeloid diff 2 inactive and Pemphigus Ab inh inactive.
